Assay results as given in ChEMBL document CHEMBL3297702, “Improving photodynamic inactivation of bacteria in dentistry: highly effective and fast killing of oral key pathogens with novel tooth-colored type-II photosensitizers” (J Med Chem, 2014).
Calls of active or inactive are those of the source. The calls are words filed in the database; no cut-off is given here.

Assays:
Enterococcus faecalis [1] = assay: Photodynamic inactivation of Enterococcus faecalis ATCC 29212 assessed as reduction of log10 CFU at 1 uM incubated prior to irradiation with 50 j/cm'2 for 40 secs measured after 24 hrs by agar plating method (reference value: <1 no unit); type: functional
In short: (§1)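 E. faecalis ATCC 29212, aerobic overnight BHI culture at 37 °C, was harvested at stationary phase and suspended in PBS at 10^7–10^8 bacteria/mL. It was mixed 1:1 with PS to 0–250 µM final, held 10 s, then illuminated (1260 ± 50 mW/cm2) or kept dark. Dilutions were plated on Mueller-Hinton agar, aerobic 37 °C 24 h, CFU counted. Medians of three independent triplicate experiments, referred to untreated controls.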

Enterococcus faecalis [2] = assay: Photodynamic inactivation of Enterococcus faecalis ATCC 29212 assessed as reduction of log10 CFU at 10 uM incubated prior to irradiation with 50 j/cm'2 for 40 secs measured after 24 hrs by agar plating method (reference value: <1 no unit); type: functional; in short: as §1
Enterococcus faecalis [3] = assay: Photodynamic inactivation of Enterococcus faecalis ATCC 29212 assessed as reduction of log10 CFU at 1 uM incubated prior to irradiation with 25 j/cm'2 for 20 secs measured after 24 hrs by agar plating method (reference value: <1 no unit); type: functional; in short: as §1
Enterococcus faecalis [4] = assay: Photodynamic inactivation of Enterococcus faecalis ATCC 29212 assessed as reduction of log10 CFU at 10 uM incubated prior to irradiation with 150 j/cm'2 for 120 secs measured after 24 hrs by agar plating method (reference value: <1 no unit); type: functional; in short: as §1
[5] = test system: Aggregatibacter actinomycetemcomitans; assay: Photodynamic inactivation of Aggregatibacter actinomycetemcomitans ATCC 43718 assessed as reduction of log10 CFU at 5 uM incubated prior to irradiation with 25 j/cm'2 for 20 secs measured after 48 hrs by agar plating method relative to control; type: functional, Y4
In short: (§2)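 A. actinomycetemcomitans ATCC 43718 cultured overnight in BHI broth under anaerobic conditions, 37 °C with shaking. Stationary-phase cells were spun down, taken up in PBS to 10^7–10^8/mL, and combined 1:1 with PS (final 0–250 µM) or water. After 10 s they were irradiated at 1260 ± 50 mW/cm2 or kept dark. Serial dilutions went onto BHI agar, incubated anaerobically at 37 °C for 48 h, and CFU were scored. Results are medians from 3 experiments × triplicate versus untreated controls.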

Enterococcus faecalis [6] = assay: Photodynamic inactivation of Enterococcus faecalis ATCC 29212 assessed as reduction of log10 CFU at 10 uM incubated prior to irradiation with 25 j/cm'2 for 20 secs measured after 24 hrs by agar plating method (reference value: <1 no unit); type: functional; in short: as §1
Actinomyces naeslundii = assay: Photodynamic inactivation of Actinomyces naeslundii T14V assessed as reduction of log10 CFU at 1 uM incubated prior to irradiation with 50 j/cm'2 for 40 secs measured after 48 hrs by agar plating method (reference value: <1 no unit); type: functional
In short: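 A. naeslundii T14V grown overnight at 37 °C, shaken, aerobically in BHI broth. Harvested at stationary phase, resuspended in PBS to 10^7–10^8 bacteria/mL (OD600). Mixed 1:1 with PS (final 0–250 µM) or water, 10 s incubation, then blue photopolymerizer light (1260 ± 50 mW/cm2) or dark. Tenfold dilutions plated on blood agar, aerobic 37 °C 48 h, CFU counted; medians of three independent experiments in triplicate.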

Enterococcus faecalis [7] = assay: Photodynamic inactivation of Enterococcus faecalis ATCC 29212 assessed as reduction of log10 CFU at 5 uM incubated prior to irradiation with 150 j/cm'2 for 120 secs measured after 24 hrs by agar plating method (reference value: <1 no unit); type: functional; in short: as §1
[8] = Induction of singlet oxygen generation measured over 20 mins by luminescence assay; type: physicochemical
[9] = Octanol-water partition coefficient, log P of the compound at 1 x 10^-4 mol at room temperature after 10 mins by UV/vis spectroscopic analysis; type: physicochemical
Streptococcus mutans [10] = assay: Photodynamic inactivation of Streptococcus mutans ATCC 25175 assessed as reduction of log10 CFU at 100 uM incubated prior to irradiation with 25 j/cm'2 for 20 secs measured after 48 hrs by agar plating method (reference value: <1 no unit); type: functional
[11] = Photobleaching of the compound irradiated with laser energy at 405 nm for 5 mins; type: physicochemical; design: dose or concentration left out as unconfirmed
Enterococcus faecalis [12] = assay: Photodynamic inactivation of Enterococcus faecalis ATCC 29212 assessed as reduction of log10 CFU at 5 uM incubated prior to irradiation with 50 j/cm'2 for 40 secs measured after 24 hrs by agar plating method (reference value: <1 no unit); type: functional; in short: as §1
Enterococcus faecalis [13] = assay: Photodynamic inactivation of Enterococcus faecalis ATCC 29212 assessed as reduction of log10 CFU at 100 uM incubated prior to irradiation with 150 j/cm'2 for 120 secs measured after 24 hrs by agar plating method (reference value: <1 no unit); type: functional; in short: as §1
Enterococcus faecalis [14] = assay: Photodynamic inactivation of Enterococcus faecalis ATCC 29212 assessed as reduction of log10 CFU at 5 uM incubated prior to irradiation with 25 j/cm'2 for 20 secs measured after 24 hrs by agar plating method (reference value: <1 no unit); type: functional; in short: as §1
Enterococcus faecalis [15] = assay: Photodynamic inactivation of Enterococcus faecalis ATCC 29212 assessed as reduction of log10 CFU at 100 uM incubated prior to irradiation with 25 j/cm'2 for 20 secs measured after 24 hrs by agar plating method (reference value: <1 no unit); type: functional; in short: as §1
Enterococcus faecalis [16] = assay: Photodynamic inactivation of Enterococcus faecalis ATCC 29212 assessed as reduction of log10 CFU at 1 to 250 uM preincubated for 10 secs followed by irradiation with 50 j/cm'2 for 40 secs measured after 24 hrs by agar plating method; type: functional, organism-based; in short: as §1
Streptococcus mutans [17] = assay: Photodynamic inactivation of Streptococcus mutans ATCC 25175 assessed as reduction of log10 CFU at 1 to 250 uM preincubated for 10 secs followed by irradiation with 25 j/cm'2 for 20 secs measured after 48 hrs by agar plating method; type: functional
Enterococcus faecalis [18] = assay: Photodynamic inactivation of Enterococcus faecalis ATCC 29212 assessed as reduction of log10 CFU at 100 uM incubated prior to irradiation with 50 j/cm'2 for 40 secs measured after 24 hrs by agar plating method (reference value: <1 no unit); type: functional; in short: as §1
[19] = test system: Aggregatibacter actinomycetemcomitans; assay: Photodynamic inactivation of Aggregatibacter actinomycetemcomitans ATCC 43718 assessed as reduction of log10 CFU at 100 uM incubated prior to irradiation with 50 j/cm'2 for 40 secs measured after 48 hrs by agar plating method (reference value: <1 no unit); type: functional, Y4; in short: as §2
Enterococcus faecalis [20] = assay: Photodynamic inactivation of Enterococcus faecalis ATCC 29212 assessed as reduction of log10 CFU at 1 uM incubated prior to irradiation with 150 j/cm'2 for 120 secs measured after 24 hrs by agar plating method (reference value: <1 no unit); type: functional; in short: as §1
Streptococcus mutans [21] = assay: Photodynamic inactivation of Streptococcus mutans ATCC 25175 assessed as reduction of log10 CFU at 10 uM incubated prior to irradiation with 50 j/cm'2 for 40 secs measured after 48 hrs by agar plating method (reference value: <1 no unit); type: functional

| Structure (SMILES) | log10cfu (Enterococcus faecalis [1]) | log10cfu (Enterococcus faecalis [2]) | log10cfu (Enterococcus faecalis [3]) | log10cfu (Enterococcus faecalis [4]) | log10cfu [5] | log10cfu (Enterococcus faecalis [6]) | log10cfu (Actinomyces naeslundii) | log10cfu (Enterococcus faecalis [7]) | Activity [8] | logP at 10 min [9] | log10cfu (Streptococcus mutans [10]) | Stability [11] | log10cfu (Enterococcus faecalis [12]) | log10cfu (Enterococcus faecalis [13]) | log10cfu (Enterococcus faecalis [14]) | log10cfu (Enterococcus faecalis [15]) | Activity (Enterococcus faecalis [16]) | Activity (Streptococcus mutans [17]) | log10cfu (Enterococcus faecalis [18]) | log10cfu (Enterococcus faecalis [20]) | further results |
| --- | --- | --- | --- | --- | --- | --- | --- | --- | --- | --- | --- | --- | --- | --- | --- | --- | --- | --- | --- | --- | --- |
| O=C1C(C[n+]2ccccc2)=Cc2cccc3cccc1c23.[Cl-] | <1 | >6 | <1 | >6 | <3 | <3 | <1 | >6 | Active | -1.3 | >6 | Unstable | <3 | >6 | <1 | >6 | Active | Active | >6 | <3 | log10cfu [19]: >6; log10cfu (Streptococcus mutans [21]): >6 |
| C[N+](C)(C)CC1=Cc2cccc3cccc(c23)C1=O.[Cl-] | <1 | <3 | <1 | >6 |  | <1 |  | >6 | Active | -1.4 |  | Unstable | <3 | >6 | <1 | >6 | Active | Active | >6 | <3 |  |
| C[N+](C)(CCO)CC1=Cc2cccc3cccc(c23)C1=O.[Cl-] | <1 | <3 | <1 | >6 | <3 | <3 | <1 | <3 | Active | -1.3 | >6 | Unstable | <1 | >6 | <1 | >6 |  |  | >6 | <1 | log10cfu [19]: >6; log10cfu (Streptococcus mutans [21]): <3 |
